# Data from ChEMBL document CHEMBL1142957, “Total structure and inhibition of tumor cell proliferation of laxaphycins” (J Med Chem, 2007).
# Legend:
# [1] = Cytotoxicity against vinblastine-resistant CEM/VLB100 cells after 72 hrs; format: cell-based; settings: Homo sapiens, CEM/VLB100, 72 h
# How it was run: (§1)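 Leukemic lymphoblasts (parent CCRF-CEM, Pgp-overexpressing CEM/VLB100, topo II-altered CEM/VM-1) grown in RPMI 1640 with 10% FCS and antibiotics, 37 °C, 5% CO2. Serial dilutions in medium added to 2 × 10⁵ cells/mL for 3 days, medium not renewed. Survivors counted on a Coulter counter. Triplicate, averaged.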
# CCRF-CEM [2] = experiment: Ratio of IC50 for teniposide-resistant CEM/VM1 cells over IC50 for drug-sensitive CCRF-CEM cells; format: functional, Homo sapiens
# CCRF-CEM [3] = experiment: Ratio of IC50 for vinblastine-resistant CEM/VLB100 cells over IC50 for drug-sensitive CCRF-CEM cells; format: functional, Homo sapiens
# CCRF-CEM [4] = experiment: Cytotoxicity against drug-sensitive CCRF-CEM cells after 72 hrs; format: cell-based; settings: Homo sapiens; how it was run: as §1
# [5] = Cytotoxicity against teniposide-resistant CEM/VM1 cells after 72 hrs; format: cell-based; settings: Homo sapiens, CEM-VM1, 72 h; how it was run: as §1
Structure (SMILES),IC50 [1],Ratio IC50 (CCRF-CEM [2]),Ratio IC50 (CCRF-CEM [3]),IC50 (CCRF-CEM [4]),IC50 [5]
CCCCCCC[C@@H]1CC(=O)N[C@@H](C(C)C)C(=O)N[C@@H]([C@@H](O)C(C)C)C(=O)N[C@@H](C)C(=O)N[C@H]([C@@H](O)C(C)C)C(=O)N[C@@H](CCC(N)=O)C(=O)N(C)[C@@H]([C@@H](C)CC)C(=O)N[C@H]([C@@H](O)C(N)=O)C(=O)N[C@@H]([C@@H](C)O)C(=O)N2C[C@H](O)C[C@H]2C(=O)N[C@H](CC(C)C)C(=O)N[C@@H]([C@@H](C)O)C(=O)N1 [LAXAPHYCIN B3],1350 nM,1,0.9,1500 nM,1450 nM
CC[C@]1(O)C[C@@H]2CN(CCc3c([nH]c4ccccc34)[C@@](C(=O)OC)(c3cc4c(cc3OC)N(C)[C@H]3[C@@](O)(C(=O)OC)[C@H](OC(C)=O)[C@]5(CC)C=CCN6CC[C@]43[C@@H]65)C2)C1 [VINBLASTINE],356 nM,2,89,4 nM,8 nM
